Source: ChEMBL document CHEMBL2321789, “Discovery of Indenopyrazoles as a New Class of Hypoxia Inducible Factor (HIF)-1 Inhibitors” (ACS Med Chem Lett, 2013)
Activity calls are given as the source filed them. The rule behind the calls is not given here.

Key:
[1] = biological target: T1, Hypoxia-inducible factor 1-alpha (Homo sapiens, UniProt Q16665); experiment: Inhibition of hypoxia-induced HIF1alpha transcriptional activity in human HeLa cells expressing HRE-Luc after 12 hrs by luciferase reporter gene assay; type: cell-based
Target sequence in this assay (Q16665 whole entry): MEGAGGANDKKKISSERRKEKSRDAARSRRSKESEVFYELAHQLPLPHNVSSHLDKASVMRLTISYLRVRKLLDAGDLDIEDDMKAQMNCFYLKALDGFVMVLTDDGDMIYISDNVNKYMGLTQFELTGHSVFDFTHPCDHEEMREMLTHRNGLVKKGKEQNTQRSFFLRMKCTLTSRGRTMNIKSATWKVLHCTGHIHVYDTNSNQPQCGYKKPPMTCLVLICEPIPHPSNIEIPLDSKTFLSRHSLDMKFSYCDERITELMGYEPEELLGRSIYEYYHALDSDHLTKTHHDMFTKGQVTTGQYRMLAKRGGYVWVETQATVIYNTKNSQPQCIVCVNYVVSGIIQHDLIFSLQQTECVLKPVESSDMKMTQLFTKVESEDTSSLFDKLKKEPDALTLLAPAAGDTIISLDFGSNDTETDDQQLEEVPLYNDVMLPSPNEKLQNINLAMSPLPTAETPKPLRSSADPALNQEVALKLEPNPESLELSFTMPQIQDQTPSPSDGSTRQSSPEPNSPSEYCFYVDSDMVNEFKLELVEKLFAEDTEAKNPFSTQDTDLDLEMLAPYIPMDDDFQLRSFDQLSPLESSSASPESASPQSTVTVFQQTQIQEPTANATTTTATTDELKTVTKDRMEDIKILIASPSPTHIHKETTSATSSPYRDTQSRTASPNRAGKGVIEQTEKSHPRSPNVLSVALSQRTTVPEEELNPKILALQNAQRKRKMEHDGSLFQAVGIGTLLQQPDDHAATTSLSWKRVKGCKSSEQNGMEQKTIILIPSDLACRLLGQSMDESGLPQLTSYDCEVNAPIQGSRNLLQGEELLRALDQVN

[2] = system: PC-3; experiment: Cytotoxicity against human PC3 cells after 72 hrs by MTT assay; type: functional, cell-based; details: PC-3, 72 h
How it was run: (§1)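 Cells exposed to compound at 0.1–30 μM for 72 h; viability read by MTT assay.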

[3] = system: HeLa; experiment: Cytotoxicity against human HeLa cells after 72 hrs by MTT assay; type: functional, cell-based; how it was run: as §1
[4] = system: HepG2; experiment: Cytotoxicity against human HepG2 cells after 72 hrs by MTT assay; type: functional, cell-based; details: HepG2, 72 h; how it was run: as §1
[5] = system: HCT-116; experiment: Cytotoxicity against human HCT116 cells after 72 hrs by MTT assay; type: functional, cell-based; details: HCT-116, 72 h; how it was run: as §1
[6] = biological target: T1, Hypoxia-inducible factor 1-alpha; experiment: Inhibition of hypoxia-induced HIF1alpha transcriptional activity in human HeLa cells expressing HRE-Luc at 30 uM after 12 hrs by luciferase reporter gene assay; type: cell-based
How it was run: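 Reporter HeLa cells stably carrying HRE-firefly luciferase plus CMV-renilla luciferase, incubated 12 h with compound under 1% oxygen. Supernatant removed, then dual luciferase assay. Triplicate samples, mean ± SD.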
Target sequence in this assay (Q16665 whole entry, looked up): as the sequence (Q16665 whole entry) above

[7] = system: HeLa; experiment: Inhibition of hypoxia-induced HIF1alpha nuclear translocation in human HeLa cells at 30 uM after 4 hrs by immunofluorescence analysis; type: functional, cell-based
How it was run: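 Under 1% oxygen, HeLa cells incubated 4 h with compound. HIF-1α localization imaged by immunofluorescence with specific antibody; nuclei stained with DAPI.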

[8] = system: HeLa; experiment: Inhibition of hypoxia-induced HIF1alpha accumulation in human HeLa cells at 30 uM after 4 hrs by Western blot analysis; type: functional, cell-based
How it was run: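 HeLa cells under hypoxia (1% oxygen) treated with compound for 4 h at a range of concentrations. HIF-1α protein detected by immunoblot with specific antibody, tubulin as internal control.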

[9] = system: HeLa; details: Homo sapiens, 0.1 to 10 uM
[10] = system: HeLa; details: Homo sapiens, 1 uM
[11] = system: HeLa; details: Homo sapiens, 0.001 to 1 uM

IC50 [1] [µM] | inhibition [6] [%] | Compound | IC50 [2] [µM] | IC50 [3] [µM] | IC50 [4] [µM] | IC50 [5] [µM] | inhibition [7] | inhibition [8] | inhibition [9] | inhibition [10] | inhibition [11]
> 30 | – | c1ccc(Nc2[nH]nc3c2Cc2ccccc2-3)cc1 | – | – | – | – | – | – | – | – | –
– | 28 | c1ccc(Nc2n[nH]c3c2Cc2cc4c(cc2-3)OCO4)cc1 | 22.3 | 8.5 | 11.2 | 5.2 | – | – | – | – | –
> 30 | 41 | COc1cccc2c1Cc1c-2n[nH]c1Nc1ccccc1 | 21.7 | 1.6 | 5.2 | 2.3 | – | – | – | – | –
– | 0 | c1ccc(Nc2n[nH]c3c2Cc2ccccc2-3)cc1 | > 30 | 17.6 | 24.2 | 17.5 | – | – | – | – | –
> 30 | 3 | COc1cccc2c1-c1[nH]nc(Nc3ccccc3)c1C2 | 3.2 | 0.57 | 0.75 | 0.57 | – | – | – | – | –
6.1 | – | COc1cccc(Nc2n[nH]c3c2Cc2ccccc2-3)c1 | > 30 | 2.9 | 6.8 | 2.2 | – | – | – | – | –
0.27 | – | c1ccc2c(c1)Cc1c-2n[nH]c1Nc1ccc2c(c1)OCO2 | 23.7 | 5.8 | 12.7 | 6.9 | – | – | – | – | –
3.2 | – | COc1ccc(Nc2n[nH]c3c2Cc2ccccc2-3)cc1OC | > 30 | 1.8 | 3.8 | 0.73 | – | – | – | – | –
0.034 | – | COc1cccc2c1Cc1c(Nc3ccc4c(c3)OCCO4)n[nH]c1-2 | 6.9 | 2.1 | 7 | 5.9 | – | – | – | – | –
> 30 | 18 | COc1ccc2c(c1)-c1n[nH]c(Nc3ccccc3)c1C2 | > 30 | 13.4 | 15.4 | 1.5 | – | – | – | – | –
> 30 | – | c1ccc(Nc2[nH]nc3c2Cc2cc4c(cc2-3)OCO4)cc1 | – | – | – | – | – | – | – | – | –
21 | – | COC(=O)c1ccc(O)c(NC(=O)COc2ccc(C34CC5CC(CC(C5)C3)C4)cc2)c1 | > 30 | > 30 | > 30 | > 30 | Active | Active | – | – | –
> 30 | 0 | COc1cc2c(cc1OC)-c1n[nH]c(Nc3ccccc3)c1C2 | 0.72 | < 0.1 | 0.24 | < 0.1 | – | – | – | – | –
> 30 | 28 | COc1ccc2c(c1)Cc1c-2n[nH]c1Nc1ccccc1 | < 0.1 | < 0.1 | < 0.1 | < 0.1 | – | – | – | – | –
– | – | OCc1ccc(-c2nn(Cc3ccccc3)c3ccccc23)o1 | > 30 | 29.3 | 2.2 | 2.2 | – | – | – | – | –
0.214 | – | Nc1ccc(NC(=O)Nc2cccc3c2C(=O)c2c-3n[nH]c2-c2ccc3c(c2)OCO3)cc1 | – | – | – | – | – | – | – | – | –
1.4 | – | COc1ccc(Nc2n[nH]c3c2Cc2ccccc2-3)cc1 | 28.8 | 2.6 | 9.1 | 3.1 | – | – | – | – | –
– | – | c1ccc2c(c1)Cc1c(Nc3ccc4c(c3)OCCO4)n[nH]c1-2 | 25.4 | 1.8 | 3.7 | 2.1 | – | – | inactive | inactive | inactive

Compound | IC50 [1] [µM] | inhibition [6] [%] | IC50 [2] [µM] | IC50 [3] [µM] | IC50 [4] [µM] | IC50 [5] [µM] | inhibition [7] | inhibition [8] | inhibition [9] | inhibition [10] | inhibition [11]
c1ccc2c(c1)Cc1c-2n[nH]c1Nc1ccc2c(c1)OCCO2 | 0.014 | – | – | – | – | – | – | – | – | – | –
